The values below come from article PMC2668526 (Bioorganic & medicinal chemistry, 2008).

The target in assay [1] is T1, rat PAM (Rattus norvegicus, UniProt P14925).
T1 sequence (P14925 36-715 isoform P14925-2 limits assumed): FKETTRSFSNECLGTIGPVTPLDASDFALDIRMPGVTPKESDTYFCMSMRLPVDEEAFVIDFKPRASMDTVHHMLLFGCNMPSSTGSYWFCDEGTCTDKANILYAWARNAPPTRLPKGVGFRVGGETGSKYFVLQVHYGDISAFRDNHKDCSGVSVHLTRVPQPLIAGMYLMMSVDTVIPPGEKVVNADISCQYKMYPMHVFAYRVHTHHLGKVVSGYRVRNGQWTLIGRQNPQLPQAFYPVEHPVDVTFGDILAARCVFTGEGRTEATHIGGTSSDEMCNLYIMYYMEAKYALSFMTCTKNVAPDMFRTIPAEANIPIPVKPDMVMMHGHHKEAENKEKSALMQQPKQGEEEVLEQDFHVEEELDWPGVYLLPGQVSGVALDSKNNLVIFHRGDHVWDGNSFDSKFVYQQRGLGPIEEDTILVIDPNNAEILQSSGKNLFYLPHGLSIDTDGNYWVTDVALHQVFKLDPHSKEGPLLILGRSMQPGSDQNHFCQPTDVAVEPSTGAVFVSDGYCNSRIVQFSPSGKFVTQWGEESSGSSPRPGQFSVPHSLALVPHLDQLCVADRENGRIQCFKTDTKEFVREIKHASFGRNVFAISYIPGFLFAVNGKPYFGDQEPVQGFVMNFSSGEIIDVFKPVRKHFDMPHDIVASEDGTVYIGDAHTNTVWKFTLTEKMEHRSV
Nature of the assay: Bifunctional rat PAM inhibition. In kind it is biochemical.

The next assay has as its system B. germanica PHM. The assay is described as follows: B. germanica PHM inhibition. The settings on record: for RatKi,s/InsectKi,s: ratio rat PAM Ki,s to B. germanica PHM Ki,s; for Ki: read-out: Ki,s vs. B. germanica PHM, N-dansyl-Tyr-Val-Gly amidation. Format: biochemical, Blatella germanica.
For assay [2], the target named is T1, rat PAM. Nature of the assay: Steady-state kinetics of rat bifunctional PAM substrates. The settings on record: for (V/K)app as percent of the corresponding glycine substrate: D-alanine substrate vs. corresponding glycine substrate; for (V/K)app / Km: O2 consumption, 5.0 mM ascorbate, pH 6.0, 37 °C; for Km: read-out: KM,app; for Rel. (V/K)app: relative to hippuric acid = 1.0.

The test system of the next assay is DU 145 cells. The assay is described as follows: Growth of human prostate DU 145 cells. Format: cell-based. The settings on record: for antiproliferative concentration relative to Ki,s for PHM: DU 145 cells vs. in vitro Ki,s. A digest of the protocol: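 DU 145 cells in EMEM (Earle's salts, 2 mM glutamine, 1.0 mM pyruvate, 0.1 mM amino acids, 10% FBS, penicillin/streptomycin). Grown to 80% confluency, trypsinized, seeded at 50,000 cells/well, adhered 24 h. Medium then replaced with or without test compound; 10 μM 4-HPR as positive control. Counted at 8, 24, 48, 72, 96 h: PBS wash, trypsin/EDTA detachment, Trypan blue, hemacytometer viable/non-viable count.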

In another assay the test system is PHM. Particulars: cited from earlier work; for Km: read-out: KM,app.
The target in a further assay is PAL activity of rat PAM (Rattus norvegicus, UniProt P14925). The assay is described as follows: Inhibition of PAL activity. In kind it is biochemical. The settings on record: read-out: inhibition of PAL activity. The essentials: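 Recombinant type A rat medullary thyroid carcinoma PAM (1.5–3.0 μg) started reactions at 37.0 °C. Buffer: 100 mM MES/NaOH pH 6.0, 30 mM NaCl, 1% ethanol, 0.001% Triton X-100. Substrate: 2.0 mM (R,S)-α-hydroxyhippuric acid, with 0 or 750 μM test compound. No-enzyme blank included. TFA quench at 20 min. Glyoxylate measured spectrophotometrically against a standard curve.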

Where [3] appears, read: Ki,s, rat PAM, absence of DMSO, competitive inhibition assumed.

Values joined by “and” are separate entries in the source; they are usually repeats but may differ in a detail not shown here. Identical values can stand only once. Like-named read-outs stand apart in the source and are kept apart here. Where a SMILES comes first, the peptide text is derived from it. The star is where a group is joined. ClAc = O=C(CCl)*; NHOH = ON*

Compound `O=C(NCC[C@H](O)C(=O)O)OCc1ccccc1` [compound 75, (S)-N-CBZ-4-amino-2-hydroxybutyric acid] returned a Ki on rat PAM [1] (setting [3]) of 1400 µM.
For the compound `O=C(O)CCSC(=S)Nc1ccccc1` [compound 56, S-(Phenylthiocarbamoyl)-3-mercaptopropionic acid], the Ki at rat PAM [1] (setting [3]) was found to be 2.6 ± 0.7 µM. Also, in the assay with B. germanica PHM, the “RatKi,s/InsectKi,s” value was determined as 0.47 and the Ki was 5.5 ± 0.8 µM.
In turn, `CC(C#N)(CCC(=O)O)SC(=S)c1ccccc1` (stereo not drawn) [compound 58, S-(Thiobenzoyl)-4-mercapto-4-cyanopentanoic acid] yielded a Ki on rat PAM [1] (setting [3]) of 5.7 ± 0.4 µM.
For the compound `CC(=O)N[C@H](C)C(=O)O` [compound 51, Acetyl-D-alanine], the “(V/K)app as percent of the corresponding glycine substrate” value (“(V/K)app as percent” below) at rat PAM [2] is listed as 0.05–0.3%.
In the case of `O=C(O)CSC(=S)CCc1ccccc1` [compound 62, S-(3-Phenylthiopropionyl)thioglycolic acid], the Ki on rat PAM [1] (Ki,s, rat PAM, […] DMSO) is 30 µM; on rat PAM [1] (setting [3]), 9.4 ± 0.8 µM; on B. germanica PHM, 0.87 ± 0.11 µM. The “RatKi,s/InsectKi,s” value in the assay on B. germanica PHM is given as 11.
Turning to `C[C@@H](NC(=O)c1ccccc1)C(=O)O` [compound 52, Benzoyl-D-alanine], the “(V/K)app as percent” value at rat PAM [2] is 0.05–0.3%.
For the compound `CC1=C(/C=C/C(C)=C/C=C/C(C)=C/C(=O)Nc2ccc(O)cc2)C(C)(C)CCC1` [4-HPR, N-(4-hydroxyphenyl) retinamide, reference compound], the “effect on cell growth (positive control)” value in the assay with DU 145 cells (DU 145 cells, 10 μM, 48 hr) was “completely eliminates cell growth”.
Turning to 3-Indolylacetylglycine [compound 24], at rat PAM [2], the “(V/K)app” value was “(2.5 ± 0.1) × 10^3 M^−1 s^−1”.
For `Cc1ccc(C(=S)SCC(=O)O)cc1` [compound 57, S-(4-Methylthiobenzoyl)thioglycolic acid], the Ki on rat PAM [1] (setting [3]) worked out at 3.5 ± 0.4 µM; at B. germanica PHM, 14 ± 1 µM. In the assay with B. germanica PHM, the “RatKi,s/InsectKi,s” value was 0.25. Also, the “antiproliferative concentration relative to Ki,s for PHM” value with DU 145 cells is given as 60–300 fold.
In turn, `O=C(O)CNC(=S)Nc1ccccc1` [compound 69, N-Phenylthiohydantoic acid] had a Ki on rat PAM [1] (Ki,s, rat PAM, […] DMSO) of 110 ± 20 µM.
As for `O=C(N[C@H](CO)C(=O)O)c1ccccc1` [compound 76, N-(Benzoyl)-D-serine], on rat PAM [1] (setting [3]), the Ki is 1500 µM.
Take `O=C(O)CSC(=S)c1ccccc1` [compound 64, S-(Thiobenzoyl)thioglycolic acid]: the Ki is 49 µM on rat PAM [1] (Ki,s, rat PAM, […] DMSO); 39 ± 5 µM on rat PAM [1] (setting [3]); 92 ± 10 µM on B. germanica PHM.
As to “2-Propylmercaptoacetylglycine [compound 29]”, at rat PAM [2], the “(V/K)app” value was “(8.2 ± 0.3) × 10^3 M^−1 s^−1”, the Km came to 220 ± 10 µM and the “Rel. (V/K)app” value was 1.3.
Take `O=C(O)CNC(=O)CNC(=O)CCl` [compound 34, Chloroacetyl-Gly-Gly] (ClAc-Gly-Gly-OH): on rat PAM [2], the “(V/K)app” value is on record as “(2.1± 0.1) × 10^4 M^−1 s^−1” and the Km came out at 420 ± 30 µM.
Turning to `O=C(O)CNC(=O)c1ccccc1O` [salicylurate], the Km in the assay on PHM (ref 23b) is 860 µM.
`CC(SC(=S)c1ccccc1)C(=O)O` (racemic) [compound 66, S-(Thiobenzoyl)-(R,S)-thiolactic acid] came in with a Ki on rat PAM [1] (setting [3]) of 58 ± 9 µM.
As for `O=C(O)CNC(=O)CCCCCc1ccccc1` [compound 50, 6-Phenylhexanoylglycine], at rat PAM [2], the “increase of (V/K)app over hippurate 1” value is listed as ~ 30 fold and the “ratio of (V/K)app to that of 3-(2-furyl)acryloylglycine 26” value is listed as “about 70”.
In the case of `O=C(O)CONC(=O)c1ccccc1` [compound 73, O-Benzamidoglycolic acid], at rat PAM [1] (setting [3]), the Ki was 1000 µM.
Take methyl ester of N-dansyl-Tyr-Val-Gly: the Ki at PHM (read-out: Ki,s, ref 20a) is 54 µM.
For `O=C(O)CSC(=S)Cc1ccccc1` [compound 60, S-(2-Phenylthioacetyl)thioglycolic acid], the Ki was 13 µM at rat PAM [1] (Ki,s, rat PAM, […] DMSO); 7.9 ± 2.8 µM on rat PAM [1] (setting [3]); 3.6 ± 0.6 µM at B. germanica PHM. In addition, the “RatKi,s/InsectKi,s” value with B. germanica PHM is listed as 2.1. Further, the “antiproliferative concentration relative to Ki,s for PHM” value in the assay with DU 145 cells is ~ 60 fold and 60–300 fold. Also, in the assay on DU 145 cells (DU 145 cells, Fig. 2), the “concentration showing significant anti-proliferative effects” value was over 500 µM.
In turn, `CCCCCCCCCCCC(=S)SCC(=O)O` [compound 55, S-(Thiolauroyl)thioglycolic acid] returned a Ki at rat PAM [1] (setting [3]) of 0.54 ± 0.05 µM.
On the same count and under the same terms, under `CC(C)C[C@H](NC(=O)[C@@H]1CCCN1)C(=O)NCC(=O)NO` [compound 74, Pro-Leu-Gly hydroxamic acid] (H-Pro-Leu-Gly-{NHOH}) stands 1000 µM.
Regarding `O=C(O)CNC(=O)CCCCCCCc1ccccc1` [compound 46, 8-Phenyloctanoylglycine], the “(V/K)app lower than that of 6-phenylhexanoylglycine 50” value at rat PAM [2] is on record as ~ 2.5 fold.
`CC(NC(=S)c1ccccc1)C(=O)O` (stereo not drawn) [compound 59, N-(Thiobenzoyl)-(D,L)-alanine] registered a Ki at rat PAM [1] (setting [3]) of 7.2 ± 0.9 µM.
Same read-out and setting: in the case of `CCOC(=O)CSC(=S)c1ccc(C)cc1` [compound 70, S-(4-Methylthiobenzoyl)thioglycolic acid ethyl ester] it was 110 ± 10 µM.
At rat PAM [1], `O=C(NCP(=O)(O)O)c1cccnc1` [compound 80, (Nicotinamidomethyl)phosphonic acid] gave a Ki of over 75000 µM. Besides, the “inhibition of PHM (O2 consumption)” value against rat PAM [1] (28 mM compound, 200 μM N-octanoylglycine as substrate) was “no inhibition”.
On to `C[C@@H](NC(=O)OCc1ccccc1)C(=O)O` [compound 53, CBZ-D-alanine], for which the “(V/K)app as percent” value on rat PAM [2] is listed as 0.05–0.3%.
`O=C(NO)c1ccccc1O` [compound 71, Salicylhydroxamic acid] yielded a Ki on rat PAM [1] (setting [3]) of 300 ± 20 µM.
Consider `O=C(O)COC(=O)Nc1ccccc1` [compound 65, O-(Phenylcarbamoyl)glycolic acid], for which, at rat PAM [1] (setting [3]), the Ki is 54 ± 4 µM.
The same measure, in the same setting: under `O=C(NC(CSC(=O)c1ccccc1)C(=O)O)c1ccccc1` (stereo in doubt) [compound 68, N,S-Dibenzoyl-L-cysteine] stands 69 ± 7 µM.
For `O=C(O)CSC(=S)Nc1ccccc1` [compound 61, S-(Phenylthiocarbamoyl)thioglycolic acid], affinity at rat PAM [1] (setting [3]) was put at a Ki of 8.6 ± 1.4 µM. Also, in the assay on B. germanica PHM, the “RatKi,s/InsectKi,s” value came out at 1.6 and the Ki worked out at 5.4 ± 0.3 µM. For the same compound, the inhibition at 750 µM at PAL activity of rat PAM is about 40%.
Regarding `N[C@@H](CCC(=O)N[C@@H](CS)C(=O)NCC(=O)O)C(=O)O` [glutathione], in the assay with PHM, the Km is 130 µM.
The compound `O=C(O)CNCc1ccccc1` [compound 79, N-Benzylglycine] had a Ki on rat PAM [1] (setting [3]) of 18000 µM.
Regarding “2-Pyridylmercaptoacetylglycine [compound 47]”, at rat PAM [2], the “(V/K)app” value is listed as “(8.3 ± 0.7) × 10^4 M^−1 s^−1”, the Km came out at 36 ± 4 µM and the “Rel. (V/K)app” value was 13.
Regarding `O=C(O)CSc1ccccc1` [compound 72, S-Phenylmercaptoacetic Acid], affinity on rat PAM [1] (setting [3]) was put at a Ki of 380 ± 40 µM. In addition, in the assay on B. germanica PHM, the “RatKi,s/InsectKi,s” value was 6.9 and the Ki is 56 ± 6 µM.
Take `NCC(=O)NNC(=O)OCc1ccccc1` [compound 78, (CBZ-hydrazido)glycine]: affinity on rat PAM [1] (setting [3]) was put at a Ki of 7900 µM.
